In ChEMBL document CHEMBL2034818, “Synthesis and evaluation of boronic acids as inhibitors of Penicillin Binding Proteins of classes A, B and C” (Bioorg Med Chem, 2012):
Residue numbers refer to the chain shown, from its start. pIC50, pKi: −log10 of the molar value.

Key:
[1] = molecular target: D-alanyl-D-alanine carboxypeptidase (Actinomadura sp. R39) (UniProt P39045); experiment: Inhibition of Actinomadura sp. R39 PBP using S2d as substrate assessed as residual activity at 1 mM incubated for 60 mins prior to substrate addition by DTNB-based spectrophotometry
Sequence of D-alanyl-D-alanine carboxypeptidase (Actinomadura sp. R39) (P39045 whole entry): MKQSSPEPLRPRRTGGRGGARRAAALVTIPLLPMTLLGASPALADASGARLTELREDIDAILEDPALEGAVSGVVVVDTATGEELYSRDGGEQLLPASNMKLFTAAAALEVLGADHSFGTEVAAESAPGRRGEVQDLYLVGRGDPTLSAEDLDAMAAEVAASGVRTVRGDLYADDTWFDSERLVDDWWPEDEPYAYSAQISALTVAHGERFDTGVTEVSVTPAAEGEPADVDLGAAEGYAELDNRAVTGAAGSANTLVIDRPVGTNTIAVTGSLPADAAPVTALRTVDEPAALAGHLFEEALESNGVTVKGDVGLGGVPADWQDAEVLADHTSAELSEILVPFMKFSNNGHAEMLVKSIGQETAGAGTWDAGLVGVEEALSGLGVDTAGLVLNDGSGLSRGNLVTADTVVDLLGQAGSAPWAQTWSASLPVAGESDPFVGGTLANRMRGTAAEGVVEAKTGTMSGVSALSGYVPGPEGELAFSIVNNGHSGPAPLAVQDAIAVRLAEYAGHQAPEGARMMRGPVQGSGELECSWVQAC
Method in brief: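 R39 (Actinomadura, prepared per Granier), 3.5 nM, pre-incubated with inhibitor 60 min at 25 °C in 10 mM sodium phosphate pH 7.2, 100 mM NaCl, 100 mM D-alanine, 0.01 mg/mL BSA; inhibitors from DMF stock, 1% DMF final. Residual activity from initial rate of S2d (1 mM) hydrolysis with DTNB (1 mM), read at 412 nm, corrected for spontaneous hydrolysis; triplicates, uninhibited control six replicates per plate.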

[2] = molecular target: T1, Penicillin-binding protein 2X (Streptococcus pneumoniae R6) (UniProt P59676); experiment: Inhibition of penicillin-sensitive Streptococcus pneumoniae R6 PBP2x using S2d as substrate assessed as residual activity at 1 mM incubated for 60 mins prior to substrate addition by DTNB-based spectrophotometry
T1 sequence (whole entry): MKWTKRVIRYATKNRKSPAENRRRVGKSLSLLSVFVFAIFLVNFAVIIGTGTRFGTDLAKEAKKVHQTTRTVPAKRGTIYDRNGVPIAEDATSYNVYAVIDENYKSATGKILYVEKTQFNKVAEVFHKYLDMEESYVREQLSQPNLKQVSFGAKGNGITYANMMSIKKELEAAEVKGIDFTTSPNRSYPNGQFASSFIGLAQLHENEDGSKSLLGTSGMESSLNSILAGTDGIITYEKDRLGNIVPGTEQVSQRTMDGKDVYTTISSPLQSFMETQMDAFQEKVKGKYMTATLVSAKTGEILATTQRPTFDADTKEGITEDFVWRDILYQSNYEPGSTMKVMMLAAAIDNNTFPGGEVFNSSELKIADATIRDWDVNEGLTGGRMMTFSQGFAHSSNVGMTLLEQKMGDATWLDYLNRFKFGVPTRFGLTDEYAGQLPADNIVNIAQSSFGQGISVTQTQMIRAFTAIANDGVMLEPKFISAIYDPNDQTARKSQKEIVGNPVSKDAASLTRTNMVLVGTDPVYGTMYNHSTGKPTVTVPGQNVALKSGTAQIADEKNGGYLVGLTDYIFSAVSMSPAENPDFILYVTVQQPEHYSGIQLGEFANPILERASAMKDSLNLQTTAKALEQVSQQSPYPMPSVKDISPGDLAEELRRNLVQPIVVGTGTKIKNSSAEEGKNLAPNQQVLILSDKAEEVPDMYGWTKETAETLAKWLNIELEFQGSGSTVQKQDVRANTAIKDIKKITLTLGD
Method in brief: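 S. pneumoniae PBP2x-R6, 0.09 µM, pre-incubated with inhibitor in 10 mM sodium phosphate pH 7.0 with 0.01 mg/mL BSA, 60 min, 25 °C; 1% DMF final. S2d (1 mM) plus DTNB (1 mM) then added; residual activity taken from initial hydrolysis rate at 412 nm, corrected for spontaneous hydrolysis; triplicates, six no-inhibitor controls per plate.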

Streptococcus pneumoniae [3] = experiment: Inhibition of Streptococcus pneumoniae PBP1b assessed as residual activity at 100 uM incubated for 60 mins prior to fluoresceyl-ampicillin labelling measured after 20 mins by SDS-PAGE analysis in the presence of triton X 100
Method in brief: (§1)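 Assay A: purified S. pneumoniae PBP1b (0.7 µM) pre-incubated with inhibitor in 10 mM sodium phosphate pH 7.0, 60 min, 25 °C, 0.01% Triton X-100. Remaining active enzyme labelled with fluoresceyl-ampicillin (10 µM), 20 min; reaction stopped, run on SDS-PAGE, fluorescence of the band quantified as residual activity.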

[4] = Inhibition of Streptococcus pneumoniae PBP1b using PATP thioester as substrate incubated for 60 mins prior to substrate addition by DNTB-based spectrophotometry in the presence of triton X 100
Method in brief: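 Assay B: S. pneumoniae PBP1b (0.2 µM) pre-incubated with inhibitor 60 min at 25 °C in 10 mM sodium phosphate pH 7.0, 100 mM D-alanine, 0.01 mg/mL BSA, 0.01% Triton X-100. Residual activity from initial rates of PATP thioester (5 mM) hydrolysis with DTNB (1.0 mM); IC50 by non-linear regression of residual activity across concentrations.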

[5] = molecular target: T2, Penicillin-binding protein 2x (Streptococcus pneumoniae serotype 4 (strain ATCC BAA-334 / TIGR4)) (UniProt P14677); experiment: Inhibition of penicillin-resistant Streptococcus pneumoniae 5204 PBP2x using S2d as substrate assessed as residual activity at 1 mM incubated for 4 hrs prior to substrate addition by DNTB-based spectrophotometry
T2 sequence (whole entry): T1 sequence (whole entry) with M385T

Staphylococcus aureus = experiment: Inhibition of penicillin-resistant Staphylococcus aureus PBP2a assessed as residual activity at 1 mM incubated for 4 hrs prior to prior to fluoresceyl-ampicillin labelling measured after 20 mins by SDS-PAGE analysis
Enterococcus faecium = experiment: Inhibition of penicillin-resistant Enterococcus faecium PBP5fm assessed as residual activity at 1 mM incubated for 4 hrs prior to prior to fluoresceyl-ampicillin labelling measured after 20 mins by SDS-PAGE analysis
[6] = molecular target: T3, D-alanyl-D-alanine carboxypeptidase (Actinomadura sp. R39, UniProt P39045); experiment: Inhibition of Actinomadura sp. R39 PBP using S2d as substrate incubated for 60 mins prior to substrate addition by DTNB-based spectrophotometry
T3 sequence (P39045 whole entry): as the sequence (P39045 whole entry) above
Method in brief: (§2)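 PBP purified per earlier method. Pre-incubation: enzyme with inhibitor (DMF stock, 1% DMF final) at 25 °C for 60 min. Buffer for R39 (3.5 nM): 10 mM sodium phosphate pH 7.2, 100 mM NaCl, 100 mM D-alanine, 0.01 mg/mL BSA. Buffer for PBP2xR6: 10 mM sodium phosphate pH 7.0, 0.01 mg/mL BSA. S2d (1 mM) and DTNB (1 mM) then added. Initial hydrolysis rate read at 412 nm. Triplicates. IC50 by non-linear regression of residual activity over a concentration range, with 0.01% Triton X-100.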

[7] = molecular target: T4, Penicillin-binding protein 2X (Streptococcus pneumoniae R6, UniProt P59676); experiment: Inhibition of penicillin-sensitive Streptococcus pneumoniae R6 PBP2x using S2d as substrate incubated for 60 mins prior to substrate addition by DTNB-based spectrophotometry; method in brief: as §2
T4 sequence (P59676 whole entry): T1 sequence (whole entry)

Streptococcus pneumoniae [8] = experiment: Inhibition of Streptococcus pneumoniae PBP1b using PATP thioester as substrate assessed as residual activity at 1 mM incubated for 60 mins prior to substrate addition by DNTB-based spectrophotometry
Method in brief: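 PBP1b (0.2 µM) pre-incubated with inhibitor for 60 min at 25 °C in 10 mM sodium phosphate pH 7.0, 100 mM D-alanine, 0.01 mg/mL BSA. PATP thioester (5 mM) and DTNB (1.0 mM) then added. Residual activity derived from initial hydrolysis rates against no-inhibitor controls.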

[9] = molecular target: T3, D-alanyl-D-alanine carboxypeptidase; experiment: Binding affinity to Actinomadura sp. R39 PBP
Streptococcus pneumoniae [10] = experiment: Inhibition of Streptococcus pneumoniae PBP1b assessed as residual activity at 1mM incubated for 60 mins prior to fluoresceyl-ampicillin labelling measured after 20 mins by SDS-PAGE analysis in the presence of triton X 100; method in brief: as §1
[11] = Inhibition of Streptococcus pneumoniae PBP1b incubated for 60 mins prior to fluoresceyl-ampicillin labelling measured after 20 mins by SDS-PAGE analysis in the presence of triton X 100; method in brief: as §1

## Cc1ccccc1C(=O)NCB(O)O
[1]
  Activity: 45%
[2]
  Activity: 70%
Streptococcus pneumoniae [3]
  Activity: 27%
[4]
  pIC50: 4.74
[5]
  Activity: 105%
Staphylococcus aureus
  Activity: 88%
Enterococcus faecium
  Activity: 85%

## COc1cccc(OC)c1C(=O)NCB(O)O
[6]
  pIC50: 5.89
[1]
  Activity: 0%
[7]
  pIC50: 3.56
[2]
  Activity: 26%
[4]
  pIC50: < 3.00
Streptococcus pneumoniae [8]
  Activity: 67%
[5]
  Activity: 100%
[9]
  pKi: 5.82

## O=C(CCc1ccccc1)NCB(O)O
[1]
  Activity: 51%
[2]
  Activity: 71%
Streptococcus pneumoniae [10]
  Activity: 0%
Streptococcus pneumoniae [3]
  Activity: 95%
[5]
  Activity: 99%
Staphylococcus aureus
  Activity: 83%
Enterococcus faecium
  Activity: 79%

## COc1cccc(C(=O)NCB(O)O)c1
[1]
  Activity: 50%
[2]
  Activity: 55%
[11]
  pIC50: 4.10
Streptococcus pneumoniae [10]
  Activity: 23%
[5]
  Activity: 101%
Staphylococcus aureus
  Activity: 91%
Enterococcus faecium
  Activity: 89%
